This is an account of results in PMC2889672 (Biochemistry, 2010).

Experiment [1] has as its target T1, S. pneumoniae UPPS (Streptococcus pneumoniae serotype 4, UniProt Q97SR4).
T1 sequence (Q97SR4 1-252): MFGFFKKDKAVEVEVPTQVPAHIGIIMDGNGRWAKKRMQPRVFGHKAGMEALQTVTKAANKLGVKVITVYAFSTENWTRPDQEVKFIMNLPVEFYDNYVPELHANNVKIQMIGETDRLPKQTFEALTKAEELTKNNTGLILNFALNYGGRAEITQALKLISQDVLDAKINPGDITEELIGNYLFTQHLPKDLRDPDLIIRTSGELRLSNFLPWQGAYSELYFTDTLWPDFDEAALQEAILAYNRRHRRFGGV
The experiment is described as follows: Biomol Green assay of UPPS activity. The format is biochemical. The procedure, abridged:
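His-tagged S. pneumoniae UPPS expressed in E. coli BL21(DE3) and purified by Ni-NTA and size exclusion, then mixed 1:2 (w/v) with liposomes of total E. coli lipid extract. Released phosphate quantified with Biomol Green reagent.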

Experiment [2] deals with T1, S. pneumoniae UPPS. The experiment is described as follows: Photo-cross-linking with Photo-probe and mass spectrometry. The class given is binding. The settings on record: 30 μM UPPS, 30 μM Photo-probe, UV 350 nm 10 min.
Experiment [3] addresses T1, S. pneumoniae UPPS. The experiment is described as follows: Protein fluorescence binding experiments. Conditions: excitation 285 nm; 1 μM UPPS, 5 μM compound. The essentials:
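Intrinsic protein fluorescence: emission scanned 300−500 nm at excitation 285 nm. Buffer: 100 mM HEPES pH 7.3, 0.5 mM MgCl2, 50 mM KCl, 1.25% DMSO. Test compound (final 5 μM) preincubated 15 min with UPPS (final 1 μM) before adding FsPP (15 μM), IsPP (40 μM) or both. Spectra are averages of two scans.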

`O=C(Nc1ccc(C(=O)c2ccccc2)cc1)C1=C(O)C(CCc2ccccc2)NC1=O` (stereo not shown) [Photo-probe, N-(4-Benzoylphenyl)-4-hydroxy-2-oxo-5-phenethyl-2,5-dihydro-1H-pyrrole-3-carboxamide]: the IC50 at S. pneumoniae UPPS [1] is 630 nM. Besides, on S. pneumoniae UPPS [2], the “binding to and modification of UPPS in the absence of substrate” value is “bound to and modified UPPS”.

Take `CC1(Cc2ccccc2)NC(=O)C(C(=O)Nc2ccc(C3CCCCC3)cc2)=C1O` (stereo not shown) [compound 1, 5-benzyl-4-hydroxy-5-methyl-2-oxo-2,5-dihydro-1H-pyrrole-3-carboxylic acid (4-cyclohexylphenyl)amide]: it took 450 nM to reach half-maximal inhibition on S. pneumoniae UPPS [1] (IC50). Besides, on S. pneumoniae UPPS [3], the “change of intrinsic fluorescence of S. pneumoniae UPPS upon addition of compound” value is recorded as “increased”.

What is called IC50 is the concentration needed to halve the response being measured. Higher therefore signals weaker potency in that assay.
